For eleven compounds, IC50 and RIC50 results are on record in ChEMBL document CHEMBL1143610, “Applying linear interaction energy method for rational design of noncompetitive allosteric inhibitors of the sarco- and endoplasmic reticulum calcium-ATPase” (J Med Chem, 2005).

SMILES strings stand for the structures. pIC50: −log10 of the molar value.

As usually defined, the pIC50 is −log10 of the IC50, conventionally taken in molar units.

The target of experiment [1] is T1, Sarcoplasmic/endoplasmic reticulum calcium ATPase 1 (Homo sapiens, UniProt O14983). As to the kind of experiment: Inhibitory activity against sarco- endoplasmic reticulum calcium-ATPase.
Target sequence in this assay (O14983 whole entry): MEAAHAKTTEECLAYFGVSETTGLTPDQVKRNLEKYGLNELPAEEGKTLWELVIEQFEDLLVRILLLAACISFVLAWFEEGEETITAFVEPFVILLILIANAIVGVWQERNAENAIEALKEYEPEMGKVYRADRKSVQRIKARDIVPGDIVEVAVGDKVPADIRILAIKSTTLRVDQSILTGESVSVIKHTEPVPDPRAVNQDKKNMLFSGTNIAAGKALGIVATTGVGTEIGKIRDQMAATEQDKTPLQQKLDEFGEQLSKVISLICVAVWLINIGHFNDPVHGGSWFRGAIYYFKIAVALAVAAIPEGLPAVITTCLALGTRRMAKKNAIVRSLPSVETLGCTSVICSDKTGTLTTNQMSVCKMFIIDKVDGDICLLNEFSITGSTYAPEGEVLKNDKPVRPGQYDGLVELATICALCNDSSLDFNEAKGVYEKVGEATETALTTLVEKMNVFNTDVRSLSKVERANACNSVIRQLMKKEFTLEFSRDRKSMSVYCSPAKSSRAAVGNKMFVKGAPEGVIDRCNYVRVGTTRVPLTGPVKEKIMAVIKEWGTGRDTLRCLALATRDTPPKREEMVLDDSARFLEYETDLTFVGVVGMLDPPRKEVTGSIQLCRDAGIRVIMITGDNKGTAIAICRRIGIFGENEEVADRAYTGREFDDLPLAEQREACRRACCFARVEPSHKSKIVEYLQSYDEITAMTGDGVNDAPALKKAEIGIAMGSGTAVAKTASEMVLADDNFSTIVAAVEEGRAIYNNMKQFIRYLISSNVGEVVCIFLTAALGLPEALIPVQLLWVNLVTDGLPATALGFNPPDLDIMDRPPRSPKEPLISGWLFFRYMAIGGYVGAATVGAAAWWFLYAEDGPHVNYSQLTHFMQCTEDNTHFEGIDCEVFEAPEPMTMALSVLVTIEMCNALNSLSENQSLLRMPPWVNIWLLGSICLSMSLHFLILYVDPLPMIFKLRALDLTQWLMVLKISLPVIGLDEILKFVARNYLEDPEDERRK
Experiment [2] addresses T1, Sarcoplasmic/endoplasmic reticulum calcium ATPase 1. As to the kind of experiment: Inhibitory potency against sarco- endoplasmic reticulum calcium-ATPase in relative to thapsigargin (Experimental).
Target sequence in this assay (O14983 whole entry, looked up): as the sequence (O14983 whole entry) above
For experiment [3] the target is unchanged. As to the kind of experiment: Inhibitory potency against sarco- endoplasmic reticulum calcium-ATPase in relative to thapsigargin by using SGB-LIE method. An outline of the steps:
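SGB-LIE computation with a surface generalized Born continuum solvent. SERCA coordinates came from one TG-bound monomer of PDB 1IWO, truncated to the transmembrane domain, lumen and the near-membrane cytoplasmic part. Histidine protonation was set to favour H-bonds. Ligands were superimposed on bound TG, with O-8 side chains in the hydrophobic channel. Vacuum minimisation held protein atoms fixed except nonpolar H. LIE parameters were fitted to experimental data for 20 training analogues.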
Target sequence in this assay (O14983 whole entry, looked up): as the sequence (O14983 whole entry) above

The target is the same in experiment [4]. The experiment is described as follows: Inhibitory potency against sarco- endoplasmic reticulum calcium-ATPase in relative to thapsigargin.
Target sequence in this assay (O14983 whole entry, looked up): as the sequence (O14983 whole entry) above

On to `CCCCCCCC(=O)O[C@@H]1C(=O)C(C)=C2[C@H]1[C@@](C)(OC(C)=O)C[C@H](OC(=O)CCCCCCCCCCC(=O)O)[C@@]1(O)[C@H]2OC(=O)[C@@]1(C)O`, for which the pIC50 in experiment [1] was 8.68. Also, the RIC50 in experiment [2] amounted to 0.25; in experiment [3], 2.08.

For `CCCCCCCC(=O)O[C@@H]1C(=O)C(C)=C2[C@H]1[C@@](C)(OC(C)=O)C[C@H](OC(=O)CCCCCCCCCCCNC(=O)CCC(N)C(=O)O)[C@@]1(O)[C@H]2OC(=O)[C@@]1(C)O` (some centres undefined), the negative logarithm of the IC50 (pIC50) in experiment [1] was 8.92. The RIC50 is 0.83 in experiment [2] and 5 in experiment [3].

Consider `CCCCCCCC(=O)O[C@@H]1C(=O)C(C)=C2[C@H]1[C@@](C)(OC(C)=O)C[C@H](OC(=O)CCC(=O)Nc1ccc(C)c(N)c1)[C@@]1(O)[C@H]2OC(=O)[C@@]1(C)O`, for which the pIC50 in experiment [1] was 5.04. The values for the RIC50 in experiment [2] and in experiment [3] were 0.004 and 0.0006, respectively.

For `C/C=C(/C)C(=O)O[C@H]1C(C)=C2[C@H]([C@@H]1OC(=O)CCCCCCC)[C@@](C)(OC(C)=O)C[C@H](OC(=O)CCc1ccc(N)cc1)[C@@]1(O)[C@H]2O[C@H](O)[C@@]1(C)O`, in experiment [4], the RIC50 worked out at 0.68. Turning to `CCCCCCCC(=O)O[C@@H]1C(=O)C(C)=C2[C@H]1[C@@](C)(OC(C)=O)C[C@H](OC(=O)CCCC(=O)O)[C@@]1(O)[C@H]2OC(=O)[C@@]1(C)O`, the pIC50 in experiment [1] is 7.70. The RIC50 worked out at 0.02 in experiment [2] and 0.31 in experiment [3]. Consider `C/C=C(/C)C(=O)O[C@H]1C(C)=C2[C@H]([C@@H]1OC(=O)CCCCCCC)[C@@](C)(OC(C)=O)C[C@@H](OC(=O)CCC)[C@@]1(O)[C@H]2OC(=O)[C@@]1(C)O`, for which the RIC50 in experiment [4] worked out at 0.0003. Take `C/C=C(\C)C(=O)O[C@H]1C(C)=C2[C@H]([C@@H]1OC(=O)CCCCCCC)[C@@](C)(O)C[C@H](OC(=O)CCC)[C@@]1(O)[C@H]2OC(=O)[C@@]1(C)O`: in experiment [4], the RIC50 stood at 0.02.

On to `C/C=C(/C)C(=O)O[C@H]1C(C)=C2[C@H]([C@@H]1OC(=O)CCCCC)[C@@](C)(OC(C)=O)C[C@H](OC(=O)CCC)[C@@]1(O)[C@H]2O[C@H]2O[C@@H](OCC)O[C@]21C`, for which the RIC50 in experiment [4] was 0.02.

Take `C/C=C(/C)C(=O)O[C@H]1C(C)=C2[C@H]([C@@H]1OC(=O)CCCCCCC)[C@@](C)(O)C[C@H](OC(=O)CCCCCCC)[C@@]1(O)[C@H]2OC(O)[C@@]1(C)O` (some centres undefined): the RIC50 in experiment [4] amounted to 0.08.

For `C/C=C(/C)C(=O)O[C@H]1C(C)=C2[C@H]([C@@H]1OC(=O)CCCCCCC)[C@@](C)(OC(C)=O)C[C@H](OC(=O)CCCCCN)[C@@]1(O)[C@H]2O[C@H](O)[C@@]1(C)O`, the RIC50 in experiment [4] stood at 0.01. `C/C=C(/C)C(=O)O[C@H]1C(C)=C2[C@H]([C@@H]1OC(=O)CCCCC)[C@@](C)(OC(C)=O)C[C@H](OC(=O)CCC)[C@@]1(O)[C@H]2O[C@@H](OCC)[C@@]1(C)O`: in experiment [4], the RIC50 amounted to 0.52.
